Activity calls are given as the source filed them.
Experiments:
[1] = test system: HUVEC; assay: Inhibition of H2O2-induced HUVEC senescence pretreated for 1 day followed by compound washout and H2O2-treatment measured after 10 days by SA-beta galactosidase staining-based assay; type: functional, cell-based; conditions: Homo sapiens
Procedure, shortened: (§1)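 HUVEC at PDL 10−11 were grown to 80% confluence and pretreated 1 day with compound at 100 μmol/L (vehicle 0.05% DMSO). After washing, they received 100 μmol/L H2O2 for 1 h and were reseeded at 1 × 10^6 per dish. Culture continued 10 days with compound. Fixed cells were scored for SA-βgal-positive proportion, with hematoxylin counterstain for morphology; n = 3.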

[2] = target: T1, NAD-dependent protein deacetylase sirtuin-1 (Homo sapiens) (UniProt Q96EB6); assay: Induction of SIRT1-mediated NRF-1 expression in H2O2-induced HUVEC pretreated for 1 day followed by compound washout and H2O2-treatment measured after 10 days by RT-PCR analysis; type: cell-based
T1 sequence (whole entry): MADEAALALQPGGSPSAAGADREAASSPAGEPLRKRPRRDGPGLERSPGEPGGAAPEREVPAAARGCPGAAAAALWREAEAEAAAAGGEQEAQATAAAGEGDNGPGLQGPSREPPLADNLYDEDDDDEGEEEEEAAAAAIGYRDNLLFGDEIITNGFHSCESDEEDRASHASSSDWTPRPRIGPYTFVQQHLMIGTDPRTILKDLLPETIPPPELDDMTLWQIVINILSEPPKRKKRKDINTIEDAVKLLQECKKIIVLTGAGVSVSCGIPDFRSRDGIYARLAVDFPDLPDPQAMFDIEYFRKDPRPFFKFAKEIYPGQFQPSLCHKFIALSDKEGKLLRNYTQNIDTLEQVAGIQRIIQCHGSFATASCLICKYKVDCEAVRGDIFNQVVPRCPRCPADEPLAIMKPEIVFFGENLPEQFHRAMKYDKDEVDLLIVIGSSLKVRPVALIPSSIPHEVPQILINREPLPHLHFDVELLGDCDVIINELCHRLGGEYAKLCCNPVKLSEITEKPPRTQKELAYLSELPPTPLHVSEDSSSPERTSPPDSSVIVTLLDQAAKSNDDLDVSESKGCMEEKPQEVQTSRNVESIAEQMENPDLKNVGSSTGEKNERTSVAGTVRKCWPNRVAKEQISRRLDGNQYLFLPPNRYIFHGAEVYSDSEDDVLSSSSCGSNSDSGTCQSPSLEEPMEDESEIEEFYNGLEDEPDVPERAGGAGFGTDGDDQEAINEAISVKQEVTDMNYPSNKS
Procedure, shortened: (§2)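 HUVEC were treated with compound at 100 μmol/L and H2O2 as in the senescence protocol. Total RNA was DNase-treated, then reverse transcribed with random hexamers and oligo d(T). mRNA was quantified by SYBR green real-time PCR relative to β-actin. Primer quality was checked by dissociation curves, standard-curve slopes and no-RT reactions.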

[3] = target: T1, NAD-dependent protein deacetylase sirtuin-1 (Homo sapiens); assay: Activation of SIRT1 (unknown origin) by fluorescence assay
Procedure, shortened: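 HUVEC exposed to compounds at 100 μmol/L were assayed for SIRT1 activity with a fluorescent SIRT1 activity kit, following the manufacturer's protocol. NAD+ was the positive control. Comparison was against vehicle control, n = 3.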

[4] = test system: HUVEC; assay: Effect on SIRT1 expression in H2O2-induced HUVEC pretreated for 1 day followed by compound washout and H2O2-treatment measured after 10 days by immunoblotting analysis; type: functional, cell-based; conditions: Homo sapiens
Procedure, shortened: (§3)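 HUVEC at PDL 10−11 were pretreated 1 day with compound at 100 μmol/L in EGM-2 (vehicle 0.05% DMSO). Cells were washed and exposed to 100 μmol/L H2O2 for 1 h. They were then reseeded and cultured 10 days with compound. Lysates were made in Tris/NP40/SDS buffer with protease and phosphatase inhibitors and immunoblotted. β-actin was the loading reference, with ECL detection.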

[5] = test system: HUVEC; assay: Effect on eNOS expression in H2O2-induced HUVEC pretreated for 1 day followed by compound washout and H2O2-treatment measured after 10 days by immunoblotting analysis; type: functional, cell-based; conditions: Homo sapiens; procedure, shortened: as §3
[6] = test system: HUVEC; assay: Effect on PAI-1 expression in H2O2-induced HUVEC pretreated for 1 day followed by compound washout and H2O2-treatment measured after 10 days by immunoblotting analysis; type: functional, cell-based; conditions: Homo sapiens; procedure, shortened: as §3
[7] = target: T1, NAD-dependent protein deacetylase sirtuin-1 (Homo sapiens); assay: Induction of SIRT1-mediated TFAM expression in H2O2-induced HUVEC pretreated for 1 day followed by compound washout and H2O2-treatment measured after 10 days by RT-PCR analysis; type: cell-based; procedure, shortened: as §2
[8] = test system: HUVEC; assay: Inhibition of H2O2-induced HUVEC senescence assessed as change in cellular morphology pretreated for 1 day followed by compound washout and H2O2-treatment measured after 10 days by hematoxylin staining-based assay; type: functional, cell-based; conditions: Homo sapiens; procedure, shortened: as §1
[9] = test system: HUVEC; assay: Induction of mitochondrial biogenesis in H2O2-induced HUVEC at 100 umol/L pretreated for 1 day followed by compound washout and H2O2-treatment measured after 10 days by MitoTracker Red staining-based assay; type: functional, cell-based; conditions: Homo sapiens
Procedure, shortened: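 HUVEC were grown in chamber slides to 80% confluence and treated with compound at 100 μmol/L plus H2O2. At 10 days after H2O2, cells were stained 15 min with 100 nM MitoTracker Red CMXRos in prewarmed medium. Nuclei were counterstained with DAPI and cells imaged by fluorescence microscopy.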

[10] = test system: HUVEC; assay: Effect on p53 expression in H2O2-induced HUVEC pretreated for 1 day followed by compound washout and H2O2-treatment measured after 10 days by immunoblotting analysis; type: functional, cell-based; conditions: Homo sapiens; procedure, shortened: as §3

Oc1ccc(/C=C/c2cc(O)cc(O)c2)cc1
active: inhibition [1] | Activity [2] | Activity [3] | Activity [4] | Activity [5] | Activity [6] | Activity [7] | inhibition [8] | Activity [9] | Activity [10]

— ChEMBL document CHEMBL2407023, “trans-Resveratrol in Gnetum gnemon protects against oxidative-stress-induced endothelial senescence” (J Nat Prod, 2013)
